Laboratory results taken from ChEMBL document CHEMBL2086275, “Docking studies, synthesis, characterization of some novel oxazine substituted 9-anilinoacridine derivatives and evaluation for their antioxidant and anticancer activities as topoisomerase II inhibitors” (Eur J Med Chem, 2012).
Converted amounts (≈) assume the structure as drawn.

Experiments:
Type in all cases: functional
[1] = Antioxidant activity assessed as inhibition of superoxide radical-induced NBT reduction by alkaline DMSO method
[2] = Antioxidant activity assessed as hydrogen peroxide radical scavenging activity
[3] = Antitumor activity against mouse DLA cells after 3 hrs by trypan blue dye exclusion assay
Method in brief: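 DLA cells were grown in the peritoneal cavity of albino mice (25-30 g) by i.p. injection of 1×10^6 cells/mL. Cells were harvested on day 15, washed three times in HBSS and adjusted to 2×10^6 cells/mL. Cells were exposed to graded drug concentrations in PBS (1:1 volume) for 3 h at 37 °C, 5% CO2. Viability was counted by haemocytometer after 1:1 mixing with 0.4% trypan blue, and % inhibition and CTC50 were calculated.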

Compound	IC50 [1] [µg/mL]	IC50 [2] [µg/mL]	CC50 [3] [µg/mL]
O=C(/C=C/c1cccc(Cl)c1)c1ccc(Nc2c3ccccc3nc3ccccc23)cc1	> 500	> 1000	–
O=C(/C=C/c1ccccc1Cl)c1ccc(Nc2c3ccccc3nc3ccccc23)cc1	> 500	> 1000	–
C/C=C/C(=O)c1ccc(Nc2c3ccccc3nc3ccccc23)cc1	> 500	> 1000	–
COc1cc(/C=C/C(=O)c2ccc(Nc3c4ccccc4nc4ccccc34)cc2)ccc1O	> 500	> 1000	–
COc1ccc(/C=C/C(=O)c2ccc(Nc3c4ccccc4nc4ccccc34)cc2)cc1OC	> 500	> 1000	–
NC1N=C(c2ccc(Cl)cc2)C=C(c2ccc(Nc3c4ccccc4nc4ccccc34)cc2)O1 (configuration not stated)	68.13 (≈ 143 µM)	30.01 (≈ 62.9 µM)	640 (≈ 1340 µM)
NC1N=C(c2cccc(Cl)c2)C=C(c2ccc(Nc3c4ccccc4nc4ccccc34)cc2)O1 (configuration not stated)	37.43 (≈ 78.5 µM)	36.01 (≈ 75.5 µM)	820 (≈ 1720 µM)
NC1N=C(c2ccccc2Cl)C=C(c2ccc(Nc3c4ccccc4nc4ccccc34)cc2)O1 (configuration not stated)	32.05 (≈ 67.2 µM)	25.01 (≈ 52.4 µM)	590 (≈ 1240 µM)
NC1N=C(c2cccc([N+](=O)[O-])c2)C=C(c2ccc(Nc3c4ccccc4nc4ccccc34)cc2)O1 (configuration not stated)	29.03 (≈ 59.5 µM)	12 (≈ 24.6 µM)	600 (≈ 1230 µM)
COc1cc(C2=NC(N)OC(c3ccc(Nc4c5ccccc5nc5ccccc45)cc3)=C2)ccc1O (configuration not stated)	24.02 (≈ 49.2 µM)	14.5 (≈ 29.7 µM)	250 (≈ 512 µM)
COc1ccc(C2=NC(N)OC(c3ccc(Nc4c5ccccc5nc5ccccc45)cc3)=C2)cc1OC (configuration not stated)	28.01 (≈ 55.7 µM)	18.06 (≈ 35.9 µM)	190 (≈ 378 µM)
O=C(/C=C/c1cccc([N+](=O)[O-])c1)c1ccc(Nc2c3ccccc3nc3ccccc23)cc1	> 500	> 1000	–
O=C(/C=C/c1ccc(Cl)cc1)c1ccc(Nc2c3ccccc3nc3ccccc23)cc1	> 500	> 1000	–
O=C1O[C@H]([C@@H](O)CO)C(O)=C1O [ASCORBIC ACID]	24.77 (≈ 141 µM)	18.6 (≈ 106 µM)	–

The next lines start with results.

IC50 [1] [µg/mL]	IC50 [2] [µg/mL]	Compound	CC50 [3] [µg/mL]
> 500	> 1000	O=C(/C=C/c1ccc(Cl)cc1Cl)c1ccc(Nc2c3ccccc3nc3ccccc23)cc1	–
> 500	> 1000	O=C(/C=C/c1ccc([N+](=O)[O-])cc1)c1ccc(Nc2c3ccccc3nc3ccccc23)cc1	–
28.02 (≈ 54.8 µM)	20.03 (≈ 39.2 µM)	NC1N=C(c2ccc(Cl)cc2Cl)C=C(c2ccc(Nc3c4ccccc4nc4ccccc34)cc2)O1 (configuration not stated)	180 (≈ 352 µM)
22.27 (≈ 50.3 µM)	17.23 (≈ 38.9 µM)	NC1N=C(c2ccccc2)C=C(c2ccc(Nc3c4ccccc4nc4ccccc34)cc2)O1 (configuration not stated)	425 (≈ 960 µM)
47.5 (≈ 97.4 µM)	24.03 (≈ 49.3 µM)	NC1N=C(c2ccc([N+](=O)[O-])cc2)C=C(c2ccc(Nc3c4ccccc4nc4ccccc34)cc2)O1 (configuration not stated)	725 (≈ 1490 µM)
26.3 (≈ 69.1 µM)	14.2 (≈ 37.3 µM)	CC1=NC(N)OC(c2ccc(Nc3c4ccccc4nc4ccccc34)cc2)=C1 (configuration not stated)	140 (≈ 368 µM)
> 500	> 1000	O=C(/C=C/c1ccccc1)c1ccc(Nc2c3ccccc3nc3ccccc23)cc1	–
